Bioassay records as filed in PubChem BioAssay.
This is a sample that favours compounds with a hit; in the whole collection about 1.4% have one here.
FXIIa inh 1536: blocks human coagulation factor XIIa protease activity | inhibition, % at 5 µM | 220,000 tested, 0.3% active | purified FXIIa, Boc-QGR-AMC fluorogenic substrate, 2 h; in the data active means inhibition above about 40%
FXIa inh: factor XIa (human) inhibition. AID 798. 220,000 tested, 0.14% active. purified FXIa, Boc-Glu-Ala-Arg-AMC fluorogenic substrate. inhibition, % at 5 µM;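 active means inhibition of at least 40%; inactive means inhibition below 40%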;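 further: fluorescence of freed AMC excited at 355 nm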
m-calpain inh: blocks pig calpain II enzyme activity; purified calpain II, fluorogenic peptide substrate, 30 min; inhibition, % at 16 µM; 220,000 tested, 0.37% active;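 active means inhibition above about 50%, limit read from the data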
Furin inhibitor: blocks human furin protease activity. purified furin, fluorogenic substrate cleavage. inhibition, % at 20 µM or 30 µM. 220,000 tested, 0.061% active; in the data active means inhibition above about 25%
KLK5 inh: kallikrein 5 (human) inhibition; 210,000 tested, 0.59% active; AID 873; recombinant hK5, fluorogenic AMC substrate cleavage; Q9Y337; inhibition, % at 5 µM;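 active means inhibition of 40% or more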
Target sequence (Q9Y337 67-293 limits assumed): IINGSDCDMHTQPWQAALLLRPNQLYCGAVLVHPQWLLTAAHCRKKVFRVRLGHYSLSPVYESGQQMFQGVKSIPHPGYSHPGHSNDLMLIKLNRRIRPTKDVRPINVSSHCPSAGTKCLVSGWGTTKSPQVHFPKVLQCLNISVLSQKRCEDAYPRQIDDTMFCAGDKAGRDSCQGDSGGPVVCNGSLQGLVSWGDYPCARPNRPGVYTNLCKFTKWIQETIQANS
thrombin 1536: inhibitors of human thrombin; 220,000 tested, 0.26% active; P00734; AID 1046; inhibition, % at 5 µM; alpha-thrombin, Boc-VPR-AMC fluorogenic substrate cleavage;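 active means inhibition at or above 40%; inactive means inhibition below 40%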
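Material: human alpha-thrombin protein. Incubation: reaction at ambient temperature. Technique: fluorescence of released AMC, ex 355 nm, em 460 nm. Control set: no-compound enzyme wells and no-enzyme blanks. Also added: Boc-VPR-AMC substrate, 15 µM final. Buffer or medium: pH 7.5 Tris (50 mM) with NaCl 150 mM, Tween 20 0.05%.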
Hits are given with their value; - = inactive; . = no result shown.

SMILES	FXIIa inh 1536	FXIa inh	m-calpain inh	Furin inhibitor	KLK5 inh	thrombin 1536
O=C(c1ccc([N+](=O)[O-])cc1)n1nc(-c2ccccc2)nc1NCc1ccccc1	-	-	-	-	-	87
Cn1nc(-c2ccc(Cl)cc2)nc2c(=O)n(C)c(=O)nc1-2	-	-	54.9	-	-	-
COc1ccc(N(C(=O)c2ccco2)S(=O)(=O)c2ccc(F)cc2)cc1	-	-	-	-	-	42
CCOC(=O)c1c(C)nc(-c2ccccc2)nc1NC(=O)CC	-	-	-	-	58	-
CSc1nc2c(cc1C#N)CCC2	-	-	-	-	-	-
O=C(CN(Cc1ccccc1)S(=O)(=O)c1ccc2c(c1)OCCO2)N/N=C/c1ccc(F)cc1	-	-	-	-	-	-
CCCc1cc(C(=O)Nc2cccnc2)no1	-	-	-	-	-	-
c1ccc(OCCOc2ncnc3ccccc23)cc1	-	-	-	-	-	-
Cn1c(=O)c2c(nc(Oc3ccc(-c4ccccc4)cc3)n2C)n(C)c1=O	-	-	-	-	-	-
Cc1cc2ncn(C(=O)c3ccc4c(c3)OCO4)c2cc1C	-	-	-	-	-	41
COC(=O)c1cc(NC(=O)c2ccoc2C)cc(C(=O)OC)c1	-	-	-	-	40.5	-
CC(O)Cc1nsc(NC(=O)c2cccs2)n1 (stereo unspecified)	-	-	-	-	-	-
CC(=O)c1ncnn1CC(=O)c1ccc(Cl)cc1Cl	-	-	-	-	-	-
COC(=O)CSc1nc2cc(OC)ccc2n1C	-	-	-	-	-	-
Cc1cc(C)n(CC2CC(=O)N(c3ccc(Cl)cc3)C2=O)n1 (stereo unspecified)	-	-	-	-	-	-
COc1ccc(N(Cc2cc3cccc(C)c3[nH]c2=O)C(=O)C2CCCO2)cc1 (stereo unspecified)	-	-	-	-	54.0	-
Cc1cccc(C(=O)Nc2sc(C)c(-c3ccccc3)c2C#N)c1	-	-	-	-	55.5	53.3
COc1ccc(-c2nc(NC(=O)CCNC(=O)c3ccco3)sc2C)cc1	-	-	52.4	-	-	-
NS(=O)(=O)c1ccc(NC(=O)COC(=O)C23CC4CC(CC(C4)C2)C3)cc1	-	-	58	-	-	-
O=[N+]([O-])c1ccc(N2CCCCC2)cc1	-	-	-	-	40	-
CCCC(=O)NC(=S)Nc1ccc(Cl)cn1	-	-	-	-	112	-
CCCCN(CCCC)c1ccc(C(=O)c2ccccc2C(=O)O)c(O)c1	-	-	-	-	-	-
CC(=O)Nc1cc([N+](=O)[O-])ccc1N1CCOCC1	-	-	-	-	-	-
COCCCN1C(=O)C(O)=C(C(C)=O)C1c1cccc(F)c1 (stereo unspecified)	-	-	-	-	-	-
C=CCSc1nc(C)c(CC=C)c(=O)[nH]1	53	-	-	-	-	-
SMILES	FXIIa inh 1536	FXIa inh	m-calpain inh	Furin inhibitor	KLK5 inh	thrombin 1536
CC(C)(C)C(=O)Nc1ccc(C(=O)N/N=C/c2ccccc2OC(=O)c2ccccc2)cc1	-	59.9	-	-	-	-
COc1ccc(N(C)S(=O)(=O)c2cccc(C(=O)NCC3CCCCC3)c2)cc1	-	-	54.7	-	-	-
O=[N+]([O-])c1ccc(Nc2ccc(Cl)cc2)nc1	-	-	-	-	-	-
Cc1cc(OCC(=O)O)c2ccccc2n1	-	-	-	-	-	-
CCOc1cc(/C=N/n2cnnc2)cc(Br)c1O	43	-	-	-	-	-
CC(C)(C)C(=O)Nc1ccccc1C(=O)Nc1ccncc1	-	-	-	-	-	-
O=C(Cc1ccccc1[N+](=O)[O-])Nc1ccccc1C(=O)N1CCOCC1	-	-	-	-	-	-
CC1=Nc2ccccc2N=C(NC(=O)CN2CCN(c3ccccc3)CC2)C1c1ccccc1 (stereo unspecified)	-	-	56.6	-	.	-
COC(=O)c1ccc(NC(=S)Nc2ccc(O)cc2)cc1	61	-	-	-	-	-
CCC(=O)Nc1nnc(SCC(=O)Nc2ccc(F)cc2)s1	-	-	-	-	-	-
CC(C)(C)OC(=O)NCCCCCNC(=O)c1[nH]cnc1C(=O)N[C@@H](CCCCNC(=O)OC(C)(C)C)C(=O)OC(C)(C)C	-	-	54.4	-	-	-
Cc1oncc1C(=S)Nc1ccccc1	-	-	-	-	-	-
CCC(C)NC(=O)C1CN(S(=O)(=O)c2ccccc2)CCN1S(=O)(=O)c1ccccc1 (stereo unspecified)	41	-	-	-	-	-
O=C(COc1ccc(Cl)cc1Cl)N1CCN(c2ccccn2)CC1	-	-	-	-	-	-
O=C(O)c1cccc2c1C(=O)N(CC1CCCO1)C2 (stereo unspecified)	-	-	-	-	-	-
COc1ccc(C(=O)/C=C/NCc2ccc(F)cc2)cc1OC	-	-	-	-	62	-
O=C(CO/N=C/c1ccccc1O)N1CCc2ccccc21	-	-	-	-	45	-
O=C1CC(SCc2nc3ccccc3[nH]2)C(=O)N1c1ccc(F)cc1 (stereo unspecified)	-	-	-	-	53.7	-
CN(Cc1ccccc1)C(=O)CCS(=O)(=O)c1ccc2c(c1)n(C)c(=O)c(=O)n2C	-	-	-	-	-	-
CN1CCN(c2ccccc2NC(=O)c2cccc(OCc3ccccc3)c2)CC1	-	-	-	35.0	-	-
S=C(Nc1ccc(Cl)cc1)Nc1ccc2cn[nH]c2c1	-	-	-	-	-	-
Cc1cc(C(=O)N/N=C2\CC(=O)c3ccccc32)c(C)n1-c1ccc(F)cc1	-	-	-	-	-	-
Cc1ccc(-c2c[n+](CC(=O)Nc3nc(-c4ccccc4)cs3)c3n2CCC3)cc1	-	-	-	-	-	-
O=C(c1coc(=O)c(Br)c1)N1CCCc2ccccc21	-	-	.	-	-	-
Cc1cccc(Nc2cnn(C34CC5CC(CC(CC(=O)O)(C5)C3)C4)c(=O)c2Cl)c1	-	-	-	-	-	-
SMILES	FXIIa inh 1536	FXIa inh	m-calpain inh	Furin inhibitor	KLK5 inh	thrombin 1536
COc1ccc(Br)cc1S(=O)(=O)Nc1ncccc1C	-	-	-	-	-	-
CCN(C(=S)Nc1cccnc1)c1cccc2ccccc12	-	-	-	-	.	-
COc1cc(C(=O)N2CCN(C/C=C/c3ccccc3)CC2)cc(OC)c1OC	-	-	-	-	-	-
CCc1nnc(NC(=O)CCC(=O)N2CCN(CCOc3ccc(C)cc3)CC2)s1	42	-	-	-	-	-
O=C(COc1cc(Cl)c(Cl)cc1Cl)N1CCN(c2ccccn2)CC1	-	-	-	-	-	54
CCCCCCCCCn1c2c(c(=N)c3c1CCC3)CCC2	-	-	50.9	-	-	-
OCCN1CCN(c2nc(-c3ccccc3)c3cc(Cl)ccc3n2)CC1	-	-	-	-	-	-
CCOc1cc(C(=O)NC)cc(OCC)c1OCC	-	-	-	-	44	-
